Assay results published in ChEMBL document CHEMBL1933052, “Synthesis and anti-protozoal activity of novel dihydropyrrolo[3,4-d][1,2,3]triazoles” (Eur J Med Chem, 2012).
≈ marks a conversion by molar mass, not a printed value.

Tests used:
Plasmodium falciparum = assay: Antimalarial activity against chloquine- and pyrimethamine-resistant Plasmodium falciparum K1 erythrocytic stage assessed as inhibition of [3H]hypoxanthine incorporation after 48 hrs by liquid scintillation counting; format: functional, organism-based
Outline: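 Erythrocytic-stage cultures in hypoxanthine-free RPMI 1640 with 5% Albumax, exposed to serial drug dilutions at 37 °C under reduced oxygen for 48 h. 0.5 μCi [3H]-hypoxanthine per well was then added for a further 24 h. Cells were harvested onto glass-fibre filters and counted as CPM, expressed as % of untreated controls. IC50 was read from dose–response curves. Chloroquine was the reference.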

Trypanosoma cruzi = assay: Trypanocidal activity against trypomastigote Trypanosoma cruzi Tulahuen C2C4 infected in L6 cells after 96 hrs by beta-galactosidase reporter gene assay; format: functional, organism-based; conditions: Tulahuen C2C4, L6, 96 h
[1] = tested on: Trypanosoma brucei rhodesiense; assay: Trypanocidal activity against Trypanosoma brucei rhodesiense STIB 900 bloodstream forms after 72 hrs by resazurin assay; format: functional, organism-based; conditions: STIB 900, 72 h
Outline: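 Bloodstream forms, 10^4/well, in MEM with 25 mM HEPES, extra glucose, non-essential amino acids, 0.2 mM 2-mercaptoethanol, 1 mM pyruvate, 15% heat-inactivated horse serum; seven 3-fold dilutions 90 to 0.123 µg/mL; 37 °C, 5% CO2, 72 h; resazurin 2–4 h more; fluorescence ex 536/em 588 nm; melarsoprol standard.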

Leishmania donovani = assay: Leishmanicidal activity against Leishmania donovani MHOM/ET/67/L82 amastigote forms after 72 hrs by resazurin assay; format: functional, organism-based; conditions: MHOM/ET/67/L82, 72 h
L6 = assay: Cytotoxicity against rat L6 cells after 72 hrs by resazurin assay; format: cell-based; conditions: L6, 72 h
Outline: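 L6 rat skeletal myoblasts, 4×10^4 cells/well in RPMI 1640 with 10% FBS and L-glutamine; seven 3-fold serial dilutions, 90 to 0.123 µg/mL; 72 h; microscopic check of controls and sterility; resazurin added, 2 h further; fluorescence read at ex 536/em 588 nm.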

Structure (SMILES)	IC50 (Plasmodium falciparum)	IC50 (Trypanosoma cruzi)	IC50 [1]	IC50 (Leishmania donovani)	IC50 (L6)
O=C1[C@H]2N=NN(Cc3nc(-c4ccccc4)no3)[C@H]2C(=O)N1c1ccccc1	22.6 µg/mL (≈ 60.4 µM)	46.1 µg/mL (≈ 123 µM)	7 µg/mL (≈ 18.7 µM)	1.6 µg/mL (≈ 4.27 µM)	47.3 µg/mL (≈ 126 µM)
O=C1[C@H]2N=NN(Cc3nc(-c4ccc(Cl)cc4)no3)[C@H]2C(=O)N1c1ccccc1	24.9 µg/mL (≈ 60.9 µM)	49 µg/mL (≈ 120 µM)	17.2 µg/mL (≈ 42.1 µM)	3.2 µg/mL (≈ 7.83 µM)	49.5 µg/mL (≈ 121 µM)
O=C1[C@H]2N=NN(Cc3nc(-c4ccc(Br)cc4)no3)[C@H]2C(=O)N1c1ccccc1	26.9 µg/mL (≈ 59.3 µM)	54.9 µg/mL (≈ 121 µM)	18.2 µg/mL (≈ 40.2 µM)	3.5 µg/mL (≈ 7.72 µM)	58.6 µg/mL (≈ 129 µM)
O=C1[C@H]2N=NN(Cc3nc(-c4ccc(F)cc4)no3)[C@H]2C(=O)N1c1ccccc1	23.6 µg/mL (≈ 60.2 µM)	62.4 µg/mL (≈ 159 µM)	12.3 µg/mL (≈ 31.3 µM)	4.1 µg/mL (≈ 10.4 µM)	> 100 µg/mL
Cc1ccc(-c2noc(CN3N=N[C@@H]4C(=O)N(c5ccccc5)C(=O)[C@@H]43)n2)cc1	13.2 µg/mL (≈ 34 µM)	38.9 µg/mL (≈ 100 µM)	8.4 µg/mL (≈ 21.6 µM)	2.2 µg/mL (≈ 5.66 µM)	15.2 µg/mL (≈ 39.1 µM)
O=C1[C@H]2N=NN(Cc3nc(-c4ccc(I)cc4)no3)[C@H]2C(=O)N1c1ccccc1	20.4 µg/mL (≈ 40.8 µM)	47.2 µg/mL (≈ 94.4 µM)	18.8 µg/mL (≈ 37.6 µM)	3.6 µg/mL (≈ 7.2 µM)	48.6 µg/mL (≈ 97.2 µM)
O=C1[C@H]2N=NN(Cc3nc(-c4ccc([N+](=O)[O-])cc4)no3)[C@H]2C(=O)N1c1ccccc1	14.7 µg/mL (≈ 35.1 µM)	41.1 µg/mL (≈ 98 µM)	8 µg/mL (≈ 19.1 µM)	2 µg/mL (≈ 4.77 µM)	> 100 µg/mL
COc1ccc(-c2noc(CN3N=N[C@@H]4C(=O)N(c5ccccc5)C(=O)[C@@H]43)n2)cc1	17 µg/mL (≈ 42 µM)	54 µg/mL (≈ 134 µM)	16.9 µg/mL (≈ 41.8 µM)	3.4 µg/mL (≈ 8.41 µM)	> 100 µg/mL
CSc1ccc(-c2noc(CN3N=N[C@@H]4C(=O)N(c5ccccc5)C(=O)[C@@H]43)n2)cc1	20.6 µg/mL (≈ 49 µM)	48.5 µg/mL (≈ 115 µM)	16.3 µg/mL (≈ 38.8 µM)	3.5 µg/mL (≈ 8.32 µM)	> 100 µg/mL
O=C1[C@H]2N=NN(Cc3nc(-c4ccc(C(F)(F)F)cc4)no3)[C@H]2C(=O)N1c1ccccc1	15 µg/mL (≈ 33.9 µM)	51.4 µg/mL (≈ 116 µM)	13.9 µg/mL (≈ 31.4 µM)	3.7 µg/mL (≈ 8.36 µM)	44.4 µg/mL (≈ 100 µM)
CN(C)c1ccc(-c2noc(CN3N=N[C@@H]4C(=O)N(c5ccccc5)C(=O)[C@@H]43)n2)cc1	21 µg/mL (≈ 50.3 µM)	36.6 µg/mL (≈ 87.7 µM)	13.1 µg/mL (≈ 31.4 µM)	4.5 µg/mL (≈ 10.8 µM)	> 100 µg/mL
O=C(Cn1ccnc1[N+](=O)[O-])NCc1ccccc1 [BENZNIDAZOLE]	–	0.464 µg/mL (≈ 1.78 µM)	–	–	–
CCCCCCCCCCCCCCCCOP(=O)([O-])OCC[N+](C)(C)C [MILTEFOSINE]	–	–	–	0.171 µg/mL (≈ 0.42 µM)	–
COc1cc([C@@H]2c3cc4c(cc3[C@H](O)[C@H]3COC(=O)[C@H]23)OCO4)cc(OC)c1OC [PODOFILOX]	–	–	–	–	0.007 µg/mL (≈ 0.0169 µM)
